Assay results: ChEMBL document CHEMBL1128507, “Design and synthesis of potent retinoid X receptor selective ligands that induce apoptosis in leukemia cells” (J Med Chem, 1995)

Columns and labels:
[1] = molecular target: T1, Retinoic acid receptor RXR-alpha (Homo sapiens, UniProt P19793); assay: Ability to bind directly to Retinoic acid receptor RXR-alpha was evaluated in a competitive binding assay.
T1 sequence (P19793 whole entry): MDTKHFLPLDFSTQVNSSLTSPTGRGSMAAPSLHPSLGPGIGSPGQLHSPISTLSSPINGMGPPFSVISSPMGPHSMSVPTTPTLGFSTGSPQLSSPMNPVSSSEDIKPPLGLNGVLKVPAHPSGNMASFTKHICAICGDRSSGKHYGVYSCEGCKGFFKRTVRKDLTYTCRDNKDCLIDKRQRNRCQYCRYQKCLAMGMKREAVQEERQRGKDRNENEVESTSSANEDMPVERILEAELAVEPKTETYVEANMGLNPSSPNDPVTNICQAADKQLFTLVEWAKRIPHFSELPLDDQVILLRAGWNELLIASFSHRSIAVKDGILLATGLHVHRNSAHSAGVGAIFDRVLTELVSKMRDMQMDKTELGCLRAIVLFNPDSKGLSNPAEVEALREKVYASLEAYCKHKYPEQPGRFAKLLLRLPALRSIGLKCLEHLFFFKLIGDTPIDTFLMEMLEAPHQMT

[2] = molecular target: T1, Retinoic acid receptor RXR-alpha; assay: Ability to activate gene expression at Retinoic acid receptor RXR-alpha was evaluated in a cotransfection assay.
[3] = molecular target: T2, Retinoic acid receptor RXR-gamma (Mus musculus, UniProt P28705); assay: Binding affinity to Retinoic acid receptor RXR-gamma was evaluated in a competitive binding assay.
T2 sequence (P28705 whole entry): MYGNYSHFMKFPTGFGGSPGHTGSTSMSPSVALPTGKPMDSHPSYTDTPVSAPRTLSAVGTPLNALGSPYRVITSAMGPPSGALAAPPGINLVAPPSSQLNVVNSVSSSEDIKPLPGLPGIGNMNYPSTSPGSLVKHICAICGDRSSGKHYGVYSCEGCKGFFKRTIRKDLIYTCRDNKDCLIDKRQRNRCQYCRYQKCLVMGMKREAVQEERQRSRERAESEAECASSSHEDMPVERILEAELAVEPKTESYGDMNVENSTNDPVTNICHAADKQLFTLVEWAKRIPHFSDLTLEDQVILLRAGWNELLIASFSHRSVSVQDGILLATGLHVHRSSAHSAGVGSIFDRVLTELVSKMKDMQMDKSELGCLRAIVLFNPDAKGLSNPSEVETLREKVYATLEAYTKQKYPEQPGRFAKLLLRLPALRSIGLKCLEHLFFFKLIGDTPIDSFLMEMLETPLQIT
Procedure, shortened: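 Receptor from baculovirus. Competition binding used [3H]-9-cis-RA as the radioligand for RXRs. Kd was calculated with the Cheng-Prussof equation. Values are mean ± SEM of about three experiments, or a single experiment in triplicate.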

[4] = molecular target: T2, Retinoic acid receptor RXR-gamma; assay: Ability to activate gene expression at Retinoic acid receptor RXR-gamma was evaluated in a cotransfection assay.
Procedure, shortened: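 CV-1 cells cotransfected with the RXR-gamma receptor, using an automated 96-well format. Values are either one experiment in triplicate or the mean ± SEM of at least two experiments, each in triplicate.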

[5] = molecular target: T3, Retinoic acid receptor RXR-beta (Mus musculus, UniProt P28704); assay: Binding affinity to Retinoic acid receptor RXR-beta was determined in a competitive binding assay.
T3 sequence (P28704 whole entry): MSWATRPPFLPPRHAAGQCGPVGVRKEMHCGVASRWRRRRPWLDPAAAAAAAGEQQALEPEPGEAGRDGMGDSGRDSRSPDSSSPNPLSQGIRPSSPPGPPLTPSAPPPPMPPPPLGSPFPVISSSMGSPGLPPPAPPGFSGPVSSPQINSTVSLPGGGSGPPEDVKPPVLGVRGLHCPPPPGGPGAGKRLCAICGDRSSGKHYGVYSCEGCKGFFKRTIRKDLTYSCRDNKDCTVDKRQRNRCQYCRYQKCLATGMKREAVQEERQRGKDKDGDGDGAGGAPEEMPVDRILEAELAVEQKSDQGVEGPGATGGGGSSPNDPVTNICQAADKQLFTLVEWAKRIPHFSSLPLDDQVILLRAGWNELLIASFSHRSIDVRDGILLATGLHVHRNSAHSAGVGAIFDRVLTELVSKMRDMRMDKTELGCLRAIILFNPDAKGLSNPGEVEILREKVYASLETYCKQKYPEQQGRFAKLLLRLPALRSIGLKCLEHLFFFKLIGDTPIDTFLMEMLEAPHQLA

[6] = molecular target: T3, Retinoic acid receptor RXR-beta; assay: Ability to activate gene expression at Retinoic acid receptor RXR-beta was evaluated in a cotransfection assay.

Row | Structure (SMILES) | Kd [1] | EC50 [2] | Kd [3] | EC50 [4] | Kd [5] | EC50 [6]
1 | Cc1cc2c(cc1C(=O)c1ccccc1C(=O)O)C(C)(C)CCC2(C)C | > 1000 nM | > 10000 nM | > 1000 nM | > 10000 nM | > 1000 nM | > 10000 nM
2 | Cc1cc2c(cc1C1(c3ccc(C(=O)O)cc3)CO1)C(C)(C)CCC2(C)C (configuration not stated) | 670 nM | 51 nM | 547 nM | 47 nM | 190 nM | 67 nM
3 | C=C(c1ccc(C(=O)O)cc1)c1cc2c(cc1C)CCCC2(C)C | > 1000 nM | 2400 nM | > 1000 nM | 2600 nM | > 1000 nM | 2400 nM
4 | Cc1cc2c(cc1C(=O)c1cccc(C(=O)O)c1)C(C)(C)CCC2(C)C | > 1000 nM | > 10000 nM | > 1000 nM | > 10000 nM | > 1000 nM | > 10000 nM
5 | C=C(c1ccc(C(=O)O)cc1)c1cc2c(cc1C)C(C)(C)CCC2 | 1160 nM | 1200 nM | 1740 nM | 600 nM | 853 nM | 770 nM
6 | Cc1cc2c(cc1C(C)(C)c1ccc(C(=O)O)cc1)C(C)(C)CCC2(C)C | > 1000 nM | 650 nM | > 1000 nM | 650 nM | > 1000 nM | 1900 nM
7 | Cc1cc2c(cc1Cc1ccc(C(=O)O)cc1)C(C)(C)CCC2(C)C | > 1000 nM | 460 nM | > 1000 nM | 440 nM | > 1000 nM | 1200 nM

Stronger by Kd [1], values ahead:

Row | Kd [1] | EC50 [2] | Kd [3] | EC50 [4] | Kd [5] | EC50 [6] | Structure (SMILES)
8 | 520 nM | 1000 nM | 450 nM | 430 nM | 770 nM | 1900 nM | Cc1cc2c(cc1Oc1ccc(C(=O)O)cc1)C(C)(C)CCC2(C)C
9 | 110 nM | 470 nM | 200 nM | 340 nM | 150 nM | 310 nM | Cc1cc2c(cc1C(C)c1ccc(C(=O)O)cc1)C(C)(C)CCC2(C)C (configuration not stated)
10 | 176 nM | 300 nM | 283 nM | 500 nM | 291 nM | 280 nM | C=C(c1ccc(C(=O)O)cc1)c1cc2c(cc1C)C(C)(C)C(C)C2(C)C (configuration not stated)
11 | 46 nM | 26 nM | 25 nM | 17 nM | 70 nM | 22 nM | Cc1cc2c(cc1C1(c3ccc(C(=O)O)cc3)CC1)C(C)(C)CCC2(C)C
12 | 50 nM | 300 nM | 150 nM | 240 nM | 160 nM | 130 nM | CC(C)=C(c1ccc(C(=O)O)cc1)c1cc2c(cc1C)C(C)(C)CCC2(C)C
